The values below come from ChEMBL document CHEMBL1121487, “Fluorinated pyrimidine nucleosides. 4. Synthesis and antitumor testing of a series of 2',5'-dideoxy- and 2',3',5'-trideoxynucleosides of 5-fluorouracil” (1980).

Experiment [1] deals with Sarcoma-180. Nature of the experiment: Percent reduction against sarcoma 180J tumor growth in mice when administered intraperitoneally at dose 200 mg/kg. The settings on record: route intraperitoneal. It counts as functional, Mus musculus. The essentials: (§1)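 Sarcoma 180J tumor model in mice, with eight intraperitoneal doses per schedule (mg/kg ip × 8). Read-out is percent reduction in tumor growth. Toxicity was tracked as the number of surviving mice out of the number tested, with group sizes of 8 to 24 mice.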

Experiment [2] can be described thus: Antitumor activity against sarcoma 180J infected mice was evaluated as ratio of number of survivors to the number of tested animals at dose 200 mg/kg, ip; 8/8. It counts as functional. In a few lines: (§2)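 Mice bearing sarcoma 180J were dosed intraperitoneally eight times (mg/kg per dose, ×8). Read-outs were percent reduction in tumor growth and the number of mice surviving out of the number tested at each dose level. Mouse deaths were taken as toxicity.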

The subject of experiment [3] is Sarcoma-180. As to the kind of experiment: Percent reduction against sarcoma 180J tumor growth in mice when administered intraperitoneally at dose 100 mg/kg. It counts as functional, Mus musculus. As to conditions: route intraperitoneal. The essentials: as §1
Experiment [4] can be described thus: Antitumor activity against sarcoma 180J infected mice was evaluated as ratio of number of survivors to the number of tested animals at dose 200 mg/kg, ip; 12/16. It counts as functional. In a few lines:
as §2

The nature of experiment [5]: Antitumor activity against sarcoma 180J infected mice was evaluated as ratio of number of survivors to the number of tested animals at dose 100 mg/kg, ip; 7/8. It counts as functional. In a few lines: as §2
For experiment [6], the system named is Sarcoma-180. As to the kind of experiment: (§3) Percent reduction against sarcoma 180J tumor growth in mice when administered intraperitoneally at dose 25 mg/kg. The settings on record: route intraperitoneal. It counts as functional, Mus musculus. In a few lines:
as §1

The subject of experiment [7] is Sarcoma-180. As to the kind of experiment: Percent reduction against sarcoma 180J tumor growth in mice when administered intraperitoneally at dose 50 mg/kg. The experiment is classed as functional, Mus musculus. As to conditions: route intraperitoneal. In a few lines:
as §1

The test system of experiment [8] is Sarcoma-180. As to the kind of experiment: Percent reduction against sarcoma 180J tumor growth in mice when administered intraperitoneally at dose 12.5 mg/kg. The experiment is classed as functional, Mus musculus. The settings on record: route intraperitoneal. The essentials:
as §1

The nature of experiment [9]: Antitumor activity against sarcoma 180J infected mice was evaluated as ratio of number of survivors to the number of tested animals at dose 25 mg/kg, ip; 16/16. It counts as functional. In a few lines:
as §2

Experiment [10] can be described thus: Antitumor activity against sarcoma 180J infected mice was evaluated as ratio of number of survivors to the number of tested animals at dose 12.5 mg/kg, ip; 8/8. The experiment is classed as functional. In a few lines:
as §2

A short description of experiment [11]: Antitumor activity against sarcoma 180J infected mice was evaluated as ratio of number of survivors to the number of tested animals at dose 200 mg/kg, ip; 11/16. It counts as functional. The essentials: as §2
A short description of experiment [12]: Antitumor activity against sarcoma 180J infected mice was evaluated as ratio of number of survivors to the number of tested animals at dose 100 mg/kg, ip; 18/24. It counts as functional. In a few lines: as §2
Experiment [13] is described as follows: Antitumor activity against sarcoma 180J infected mice was evaluated as ratio of number of survivors to the number of tested animals at dose 50 mg/kg, ip; 16/16. The experiment is classed as functional. In a few lines: as §2
A short description of experiment [14]: Antitumor activity against sarcoma 180J infected mice was evaluated as ratio of number of survivors to the number of tested animals at dose 200 mg/kg, ip; 15/16.
In experiment [15] the test system is Sarcoma-180. Nature of the experiment: Percent reduction against sarcoma 180J tumor growth in mice when administered intraperitoneally at dose 40 mg/kg. As to conditions: route intraperitoneal. The experiment is classed as functional, Mus musculus. In a few lines: as §2
Experiment [16] can be described thus: as §3. It counts as functional, Mus musculus. The settings on record: route intraperitoneal. The essentials:
as §2

Experiment [17] is described as follows: Antitumor activity against sarcoma 180J infected mice was evaluated as ratio of number of survivors to the number of tested animals at dose 25 mg/kg, ip; 22/22. The experiment is classed as functional. In a few lines:
as §2

The nature of experiment [18]: Antitumor activity against sarcoma 180J infected mice was evaluated as ratio of number of survivors to the number of tested animals at dose 40 mg/kg, ip; 17/24. The experiment is classed as functional. In a few lines: as §2
Experiment [19] in a line: Antitumor activity against sarcoma 180J infected mice was evaluated as ratio of number of survivors to the number of 8 tested animals at dose 200 mg/kg, ip; 8/8. The experiment is classed as functional. In a few lines:
as §2

A short description of experiment [20]: Antitumor activity against sarcoma 180J infected mice was evaluated as ratio of number of survivors to the number of tested animals at dose 100 mg/kg, ip; 15/16. It counts as functional. The essentials: as §2

In the experiment on Sarcoma-180 [1], `C[C@H]1O[C@@H](n2cc(F)c(=O)[nH]c2=O)C[C@H]1O` registered a Reduction of 6%. The Ratio in experiment [2] stood at 8.

For the compound `CC1CC[C@H](n2cc(F)c(=O)[nH]c2=O)O1` (stereo partly drawn), the Reduction turned out to be 35% with Sarcoma-180 [3] and 81% in the experiment with Sarcoma-180 [1]. Further, the values for the Ratio in [4] and in [5] were 12 and 7, respectively.

Take `O=c1[nH]c(=O)n([C@H]2C[C@H](O)[C@@H](CO)O2)cc1F` [FLOXURIDINE]: the Reduction with Sarcoma-180 [3] was 93%; in the experiment with Sarcoma-180 [1], 93%; in the experiment on Sarcoma-180 [6], 61%; with Sarcoma-180 [7], 85%; in the experiment on Sarcoma-180 [8], 26%. Besides, the Ratio in experiment [9] came out at 16; in experiment [10], 8; in [11] it was 11; in experiment [12], 18; in [13], 16.

`C[C@H]1O[C@@H](n2cc(F)c(=O)[nH]c2=O)C[C@@H]1O`: the Reduction in the experiment with Sarcoma-180 [1] worked out at 0%. In addition, the Ratio in experiment [14] was 15.

`O=c1[nH]cc(F)c(=O)[nH]1` [FLUOROURACIL]: the Reduction in the experiment on Sarcoma-180 [15] was 87%; in experiment [16] it was 38%. Also, the Ratio is listed as 22 in experiment [17] and 17 in experiment [18].

For the compound `C[C@H]1O[C@@H]2C[C@H]1Oc1ncc(F)c(=O)n12`, in the experiment with Sarcoma-180 [1], the Reduction amounted to 28%. In addition, the Ratio in [19] is on record as 8.

For the compound `O=c1[nH]c(=O)n(C2CCCO2)cc1F` (stereo not drawn) [TEGAFUR], the Reduction turned out to be 46% in the experiment on Sarcoma-180 [3] and 81% in the experiment on Sarcoma-180 [1]. In addition, the Ratio in experiment [4] came out at 12; in experiment [20] it was 15.
